Test results as given in ChEMBL document CHEMBL4330056, “Synthesis and Cytotoxic and Antiviral Profiling of Pyrrolo- and Furo-Fused 7-Deazapurine Ribonucleosides” (J Med Chem, 2018).
Activity calls are given as the source filed them. No cut-off for these calls is given here.

How the values were obtained:
[1] = system: Influenza A virus; experiment: Antiviral activity against Influenza A virus (A/Mexico/4108/2009(H1N1)) infected in MDCK cells assessed as inhibited virus-induced cytopathic effect incubated for 2 days by XTT assay; format: functional, organism-based
[2] = system: HL-60; experiment: Antiproliferative activity against human HL60 cells after 72 hrs by XTT assay; format: functional, cell-based; conditions: HL-60, 72 h
[3] = system: U2OS; experiment: Antiproliferative activity against human U2OS cells after 3 days by MTS assay; format: functional, cell-based; conditions: 72 h
[4] = system: A549; experiment: Antiproliferative activity against human A549 cells after 3 days by MTS assay; format: functional, cell-based; conditions: A549, 72 h
[5] = Chemical stability of the compound assessed as compound remaining after 60 mins relative to control; format: physicochemical; conditions: read-out: Stability
[6] = system: CCRF-CEM; experiment: Induction of cell cycle arrest in human CCRF-CEM cells assessed as accumulation at G0/G1 phase at IC50 concentration after 24 hrs by propidium iodide-staining based flow cytometry (reference value: 39.70%); format: functional
[7] = system: Human alphaherpesvirus 1; experiment: Antiviral activity against human herpesvirus 1 HF infected in African green monkey Vero cells assessed as inhibited virus-induced cytopathic effect incubated for 3 days by XTT assay; format: functional, organism-based
[8] = Antiproliferative activity against human K562-TAX cells after 3 days by MTS assay; format: functional, cell-based; conditions: 72 h
[9] = system: CCRF-CEM; experiment: Antiproliferative activity against human CCRF-CEM cells after 3 days by MTS assay; format: functional, cell-based; conditions: 72 h
[10] = system: CCRF-CEM; experiment: Induction of cell cycle arrest in human CCRF-CEM cells assessed as accumulation at subG1 phase at 5 times IC50 concentration after 24 hrs by propidium iodide-staining based flow cytometry (reference value: 3.45%); format: functional
[11] = system: CCRF-CEM; experiment: Induction of cell cycle arrest in human CCRF-CEM cells assessed as accumulation at G2/M phase at 5 times IC50 concentration after 24 hrs by propidium iodide-staining based flow cytometry (reference value: 19.22%); format: functional
[12] = Stability in human plasma assessed as compound remaining at 3.3 umol/L after 30 mins by RF-MS analysis relative to control; format: ADME, cell-free; conditions: read-out: Stability
[13] = Stability in human plasma assessed as compound remaining at 3.3 umol/L after 15 mins by RF-MS analysis relative to control; format: ADME, cell-free; conditions: read-out: Stability
[14] = Chemical stability of the compound assessed as compound remaining after 120 mins relative to control; format: physicochemical; conditions: read-out: Stability
[15] = system: MRC5; experiment: Antiproliferative activity against human MRC5 cells after 3 days by MTS assay; conditions: MRC5, 72 h
[16] = system: BJ; experiment: Antiproliferative activity against human BJ cells after 3 days by MTS assay; conditions: 72 h
[17] = system: CCRF-CEM; experiment: Induction of cell cycle arrest in human CCRF-CEM cells assessed as accumulation at S phase at 5 times IC50 concentration after 24 hrs by propidium iodide-staining based flow cytometry (reference value: 41.08%); format: functional
[18] = Metabolic stability in human liver microsomes assessed as compound remaining at 5 umol/L after 60 mins relative to control; format: ADME, Microsome; conditions: read-out: Stability
Method in brief: (§1)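 Human microsomal fraction; percent compound remaining over time.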

[19] = target: T1, Adenosine kinase (Homo sapiens, UniProt P55263); experiment: Inhibition of recombinant human ADK using [3H]-adenosine as substrate after 20 mins by TLC scanner-based analysis relative to control
T1 sequence (P55263 whole entry): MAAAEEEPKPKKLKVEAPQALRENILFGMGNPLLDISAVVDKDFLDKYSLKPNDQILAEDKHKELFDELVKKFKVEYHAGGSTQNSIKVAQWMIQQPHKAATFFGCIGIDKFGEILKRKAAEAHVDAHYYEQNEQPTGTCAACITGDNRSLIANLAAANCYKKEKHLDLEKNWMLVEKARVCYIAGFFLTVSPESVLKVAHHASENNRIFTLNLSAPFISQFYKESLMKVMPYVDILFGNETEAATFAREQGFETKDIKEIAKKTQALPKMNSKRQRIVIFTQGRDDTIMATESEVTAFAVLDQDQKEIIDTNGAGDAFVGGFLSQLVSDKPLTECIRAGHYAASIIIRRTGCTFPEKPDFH
Method in brief: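 ADK inhibition: 50 μM adenosine substrate with 10 μM test compound and 97 ng enzyme, 20 min at 37 °C.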

[20] = Protein binding in human plasma; format: ADME, cell-free; conditions: read-out: PPB (converted)
[21] = system: CCRF-CEM; experiment: Induction of cell cycle arrest in human CCRF-CEM cells assessed as accumulation at G2/M phase at IC50 concentration after 24 hrs by propidium iodide-staining based flow cytometry (reference value: 19.22%); format: functional
[22] = system: CCRF-CEM; experiment: Inhibition of DNA synthesis in human CCRF-CEM cells assessed as DNA synthesis level at 5 times IC50 concentration after 24 hrs by BrdU incorporation assay (reference value: 43.39%); format: functional; design: scale not given: the % may be the effect or the level left
[23] = system: CCRF-CEM; experiment: Inhibition of DNA synthesis in human CCRF-CEM cells assessed as DNA synthesis level at IC50 concentration after 24 hrs by BrdU incorporation assay (reference value: 43.39%); format: functional; design: scale not given: the % may be the effect or the level left
[24] = system: CCRF-CEM; experiment: Inhibition of mitosis in human CCRF-CEM cells assessed Ser10 H3 phosphorylation positive cells at IC50 concentration after 24 hrs by flow cytometry relative to total cell population (reference value: 1.36%); format: functional; design: scale not given: the % may be the effect or the level left
[25] = system: HCT-116; experiment: Antiproliferative activity against p53 gene knocked out human HCT116 cells after 3 days by MTS assay; format: functional, cell-based; conditions: HCT-116, 72 h
[26] = Stability in human plasma assessed as compound remaining at 3.3 umol/L after 60 mins by RF-MS analysis relative to control; format: ADME, cell-free; conditions: read-out: Stability
[27] = system: Hepatitis C virus; experiment: Antiviral activity against Hepatitis C virus genotype 2a infected in human Huh-luc replicon cells after 3 days by luciferase assay; format: functional, organism-based, Hepacivirus hominis; conditions: subtype 2a, 72 h
[28] = system: CCRF-CEM; experiment: Induction of cell cycle arrest in human CCRF-CEM cells assessed as accumulation at S phase at IC50 concentration after 24 hrs by propidium iodide-staining based flow cytometry (reference value: 41.08%); format: functional
[29] = system: HepG2; experiment: Antiproliferative activity against human HepG2 cells after 72 hrs by XTT assay; format: functional, cell-based; conditions: HepG2, 72 h
[30] = Mitochondrial toxicity in human OCI-AML2 cells assessed as reduction in oxidative phosphorylation-based viability after 72 hrs by CellTiterGlo assay; format: cell-based
Method in brief: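 OCI-AML2 leukemia cells, which rely on mitochondrial OXPHOS, treated for 3 days in a survival assay; IC50 reported.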

[31] = system: CCRF-CEM; experiment: Inhibition of RNA synthesis in human CCRF-CEM cells assessed as RNA synthesis level at IC50 concentration after 24 hrs by BrU incorporation assay (reference value: 49.89%); format: functional; design: scale not given: the % may be the effect or the level left
[32] = Effective permeability of the compound at 20 umol/L by PAMPA; format: ADME; conditions: 20 µM
[33] = Antiproliferative activity against human CEM-DNR-bulk cells after 3 days by MTS assay; conditions: 72 h
[34] = Metabolic stability in human liver microsomes assessed as compound remaining at 5 umol/L after 15 mins relative to control; format: ADME, Microsome; conditions: read-out: Stability; method in brief: as §1
[35] = system: dengue virus type 2; experiment: Antiviral activity against Dengue virus 2 Thailand/16681/84 infected in African green monkey Vero cells assessed as inhibition of virus replication incubated for 3 days by fluorescence microscopy; format: functional, organism-based
[36] = Stability in human plasma assessed as compound remaining at 3.3 umol/L after 120 mins by RF-MS analysis relative to control; format: ADME, cell-free; conditions: read-out: Stability
[37] = Chemical stability of the compound assessed as compound remaining after 15 mins relative to control; format: physicochemical; conditions: read-out: Stability
[38] = system: Coxsackievirus B3; experiment: Antiviral activity against Human coxsackie B3 Nancy infected in human HeLa cells assessed as inhibited virus-induced cytopathic effect incubated for 2 days by XTT assay; format: functional, organism-based
[39] = system: CCRF-CEM; experiment: Inhibition of RNA synthesis in human CCRF-CEM cells assessed as RNA synthesis level at 5 times IC50 concentration after 24 hrs by BrU incorporation assay (reference value: 49.89%); format: functional; design: scale not given: the % may be the effect or the level left
[40] = system: CCRF-CEM; experiment: Inhibition of mitosis in human CCRF-CEM cells assessed Ser10 H3 phosphorylation positive cells at 5 times IC50 concentration after 24 hrs by flow cytometry relative to total cell population (reference value: 1.36%); format: functional; design: scale not given: the % may be the effect or the level left
[41] = system: HCT-116; experiment: Antiproliferative activity against human HCT116 cells after 3 days by MTS assay; format: functional, cell-based; conditions: HCT-116, 72 h
[42] = system: HeLa S3; experiment: Antiproliferative activity against human HeLaS3 cells after 72 hrs by XTT assay; format: functional, cell-based; conditions: HeLa S3, 72 h
[43] = Metabolic stability in human liver microsomes assessed as compound remaining at 5 umol/L after 30 mins relative to control; format: ADME, Microsome; conditions: read-out: Stability; method in brief: as §1
[44] = system: CCRF-CEM; experiment: Induction of cell cycle arrest in human CCRF-CEM cells assessed as accumulation at subG1 phase at IC50 concentration after 24 hrs by propidium iodide-staining based flow cytometry (reference value: 3.45%); format: functional
[45] = Chemical stability of the compound assessed as compound remaining after 30 mins relative to control; format: physicochemical; conditions: read-out: Stability
[46] = target: T1, Adenosine kinase; experiment: Substrate activity at recombinant human ADK assessed as compound phosphorylation at 50 uM after 20 mins in presence of [3H]-adenosine by UPLC; format: ADME
[47] = system: Hepatitis C virus; experiment: Antiviral activity against Hepatitis C virus genotype 1b infected in human Huh-luc replicon cells after 3 days by luciferase assay; format: functional, organism-based, Hepacivirus hominis; conditions: subtype 1b, 72 h
[48] = Cytotoxicity against human Hep2 cells assessed as reduction in cell viability after 3 days by CellTiter-Glo assay; format: cell-based; conditions: HEp-2 cells
[49] = system: CCRF-CEM; experiment: Induction of cell cycle arrest in human CCRF-CEM cells assessed as accumulation at G0/G1 phase at 5 times IC50 concentration after 24 hrs by propidium iodide-staining based flow cytometry (reference value: 39.70%); format: functional
[50] = system: Human orthopneumovirus; experiment: Antiviral activity against Human respiratory syncytial virus A2 infected in Hep2 cells assessed as reduction in virus-induced cytopathic effect incubated for 4 days by CellTiter-Glo viability reagent based assay; format: functional, organism-based
[51] = system: K562; experiment: Antiproliferative activity against human K562 cells after 3 days by MTS assay; format: functional, cell-based; conditions: K562, 72 h

## CSc1ncnc2c1c1c(ccn1C)n2[C@@H]1O[C@H](CO)[C@@H](O)[C@H]1O
[1]
  Activity: inactive
[2]
  IC50: 580 nM
[3]
  IC50: 1410 nM
[4]
  IC50: > 50000 nM
[5]
  remaining at 1 h: 98%
[6]
  Activity: 26.28%
[7]
  Activity: inactive
[8]
  IC50: 50000 nM
[9]
  IC50: 340 nM
[10]
  Activity: 12.67%
[11]
  Activity: 16.52%
[12]
  remaining at 0.5 h, 3.3 µM: 99%
[13]
  remaining at 0.25 h, 3.3 µM: 100%
[14]
  remaining at 2 h: 97%
[15]
  IC50: > 50000 nM
[16]
  IC50: 5160 nM
[17]
  Activity: 42.94%
[18]
  remaining at 1 h, 5 µM: 97%
[19]
  IC50: > 10000 nM
[20]
  fraction unbound: 0.11
[21]
  Activity: 17.36%
[22]
  Activity: 7.8%
[23]
  Activity: 30.41%
[24]
  Activity: 0.33%
[25]
  IC50: 380 nM
[26]
  remaining at 1 h, 3.3 µM: 98%
[27]
  EC50: 130 nM
[28]
  Activity: 56.36%
[29]
  IC50: 1530 nM
[30]
  IC50 at 72 h: 160 nM
[31]
  Activity: 21.43%
[32]
  log(permeability): -5.69
[33]
  IC50: > 50000 nM
[34]
  remaining at 0.25 h, 5 µM: 99%
[35]
  Activity: inactive
[36]
  remaining at 2 h, 3.3 µM: 98%
[37]
  remaining at 0.25 h: 100%
[38]
  Activity: inactive
[39]
  Activity: 3.56%
[40]
  Activity: 1.49%
[41]
  IC50: 300 nM
[42]
  IC50: 1360 nM
[43]
  remaining at 0.5 h, 5 µM: 99%
[44]
  Activity: 5.61%
[45]
  remaining at 0.5 h: 99%
[46]
  Activity: 33%
[47]
  EC50: 40 nM
[48]
  CC50 at 72 h: > 44400 nM
[49]
  Activity: 40.55%
[50]
  Activity: inactive
[51]
  IC50: 390 nM
